Assay outcomes: PubChem, Broad Institute
Only some compounds are listed: those with a hit (about 2.1% of all), similar ones and a draw of the others.
EWS-Fli inh: blocks EWS/Fli oncoprotein-driven transcription; A673 NR0B1-luciferase reporter, viability-normalised; 0.67% of 350,000 active; AID 651661; inhibition, % at 12.6 µM;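 active means mean inhibition of at least 50% after viability correction, with every replicate also passing that limit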;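 further: firefly luciferase signal divided by Alamar Blue viability fluorescence both relative to DMSO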
PAX8 inh HTS: inhibitors of PAX8 transcriptional activity in RMG-I cells; RMG-I TPO-luciferase reporter, SteadyGlo, 24 h; inhibition, % at 12.6 µM; 1.2% of 360,000 active;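 active means mean replicate inhibition at least 60% with every replicate also reaching 60%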;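 further: luciferase light reporting Pax8 driven TPO promoter activity; plate controls were median of neutral control wells for no effect and mitoxantrone controls for full effect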
FN deposit inh: fibronectin deposition inhibition; AH1F fibroblasts, Alexa488-fibronectin deposition fluorescence, overnight; inhibition, % at 12.6 µM; 0.086% of 350,000 active;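 active means mean inhibition across replicates of 30% or more, regardless of how many single replicates reach that level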;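 further: positive control wells lacked labelled fibronectin entirely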
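material = AH1F fibroblast monolayer depositing Alexa488-labelled fibronectin into matrix | amount = 10000 AH1F cells/well | buffer or medium = DMEM plus 2% serum, read in PBS | incubation = 1 h cell adhesion before compound, then overnight fibronectin incubation | detection = fluorescence at 485 nm excitation, 525 nm emission | evaluation = percent inhibition as loss of matrix-bound fibronectin fluorescence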
aSyn UTR inh: MLPCN primary screen, SNCA 5' untranslated region; alpha-synuclein 5'UTR reporter, inhibitor activity; inhibition, % (tested at 7.5 µM); 0.82% of 300,000 active; AID 1813; in the data active means inhibition above about 60%;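 further: H4 neuroglioblastoma cells stably carrying SNCA 5'UTR luciferase fusion; 0% = DMSO wells and 100% = positive control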
Shn3 3UTR inh: inhibitors of Schnurri-3 3'UTR reporter in osteoblasts; Clone20 osteoblast Shn3 3'UTR firefly luciferase, 24 h; inhibition, % at 12.5 µM; 0.52% of 360,000 active; AID 588674;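 active means mean inhibition of at least 75% with every replicate also reaching 75%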;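 further: 0% = median of neutral control wells and 100% = pilot-screen positive control compound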
LMP1 NFkB inh: reduces LMP1-driven NF-kappaB luciferase signal | LMP1-induced NF-kappaB luciferase reporter cells, luminescence | inhibition, % at 12.5 µM | 0.69% of 350,000 active; in the data active means inhibition above about 41%;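 further: 0% = neutral control wells and 100% = reference inhibitor control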
* marks the source's active call; other numbers are inactive results; ? = inconclusive; · = no result given.

SMILES | EWS-Fli inh | PAX8 inh HTS | FN deposit inh | aSyn UTR inh | Shn3 3UTR inh | LMP1 NFkB inh
O=C(NN1C(=O)C2C3C=CC(C4CC34)C2C1=O)c1cccc(Cl)c1 (stereo unspecified) | · | 6 | 2 | 1 | 6 | 71*
CCN(CC)c1ccc2c(cc1=O)[C@@H](NC)CCc1cc(OC)c(OC)c(OC)c1-2 | 60* | 98* | -28 | 107* | 33 | 22
O=C(Nc1ccc(Cl)cn1)c1cc2ccccc2o1 | · | · | · | -14 | 3 | -13
COc1ccc(S(=O)(=O)Nc2ccc3c(c2)CC(=O)N([C@@H](C)CO)C[C@H](C)[C@@H](CN(C)C(=O)NC2CCCCC2)O3)cc1 | 0 | -23 | · | · | · | ·
COc1ccc(S(=O)(=O)Nc2ccc3c(c2)C(=O)N([C@H](C)CO)C[C@H](C)[C@@H](CN(C)Cc2ccc(C(F)(F)F)cc2)OCCCC[C@@H](C)O3)cc1 | 5 | 29 | -11 | · | · | ·
Cc1cccc(S(=O)(=O)N2C[C@H](O)COC[C@@H]3O[C@H](CC(=O)Nc4ccc(-c5ccccc5)cc4)CC[C@H]32)c1 | 8 | ? | -2 | · | · | ·
N#C[C@H]1[C@@H](c2ccc(C#Cc3ccc(F)cc3)cc2)[C@H](CO)N1C(=O)C1CCCC1 | 28 | 87* | -16 | · | · | ·
CCCNC(=O)COc1nc2ccccc2nc1N1CCOCC1 | 13 | 103* | 2 | 2 | -7 | -15
C[C@H](CO)N1C[C@H](C)[C@H](CN(C)CC2CC2)Oc2ccc(NC(=O)CCCCCC(=O)Nc3ccccc3N)cc2CC1=O | 48 | · | · | · | · | ·
CC(CC(=O)Nc1ccc2c(c1)c(=O)n(C)n2-c1ccccc1)c1ccccc1 (stereo unspecified) | 56* | -6 | 6 | · | 20 | ·
C[C@@H]1CN([C@H](C)CO)C(=O)c2ccccc2-c2ccccc2CO[C@@H]1CN(C)Cc1ccc2c(c1)OCCN2C | · | · | 15 | · | · | ·
COc1ccc2c3c(n(C)c2c1)[C@H](CO)N(Cc1ccccc1)CC31CCN(C(=O)c2ccccc2F)CC1 | 31 | 17 | · | · | · | ·
CCN1[C@@H]2Cn3c(ccc(C4=CCCCC4)c3=O)[C@H]1[C@@H](C(=O)NCCOC)[C@@H]2CO | 2 | · | · | · | · | ·
Cc1ccc(NC(=O)CN(C)C(=O)Cn2ncc(Cl)c(Cl)c2=O)cc1 | · | 93* | 36* | 82* | 71 | 88*
COc1cc(C=C2C(=O)C=CC2=O)ccc1O | 46 | 106* | 29 | · | · | ·
C[C@H]1CCCCO[C@@H](CN(C)Cc2ccc(C(F)(F)F)cc2)[C@@H](C)CN([C@@H](C)CO)C(=O)c2cc(NS(=O)(=O)c3ccc(F)cc3)ccc2O1 | 17 | 96* | 8 | · | · | ·
CCOc1cc(/C=N\NC(=O)c2ccc(NC(=O)C(C)(C)C)cc2)ccc1OC(=O)c1ccc(C)cc1 | · | 39 | 0 | 2 | 15 | -2
Clc1ccc(-c2ccnc(Oc3ccc4ccccc4c3)n2)cc1 | · | · | · | 10 | -7 | 57*
C[C@@H]1CC=CC[C@@H](c2ccccc2)NC(=O)[C@H](Cc2ccccc2)N(C)C(=O)c2ccccc2O1 (mixture of isomers) | · | · | 3 | · | · | ·
O=C(CNC(=O)C(c1ccccc1)c1ccccc1)N/N=C/c1cccnc1 | -3 | 11 | -2 | -6 | 1 | -6
C[C@H](CO)N1C[C@H](C)[C@H](CN(C)S(=O)(=O)c2ccccc2)OCCCC[C@H](C)Oc2ccc(NS(=O)(=O)c3ccc(F)cc3)cc2C1=O | 2 | 63* | -3 | · | · | ·
COC(=O)c1c(-c2ccc(C)cc2)csc1NC(=O)c1c(-c2ccccc2)noc1C | -14 | 15 | -2 | 68* | · | ·
COCCn1c(C)cc(C(=O)CSc2nnnn2C2CCCC2)c1C | 82* | 39 | -3 | · | 34 | 70*
C[C@@H]1CN([C@H](C)CO)C(=O)c2cc(NC(=O)Nc3ccc4c(c3)OCO4)ccc2O[C@H]1CN(C)S(C)(=O)=O | 0 | · | · | · | · | ·
COc1cc(C(=O)NN=C2c3ccccc3-c3ccccc32)cc(OC)c1OC | 59* | 14 | -7 | · | · | ·
COc1ccc(-c2ccc3c(c2)[C@H]2[C@H](CCN2S(=O)(=O)c2ccc(F)cc2)[C@H](CO)N3C)cc1 | 5 | 94* | 6 | · | · | ·
N#Cc1ccccc1COc1ccc(/C=C/C(=O)O)cc1 | 58* | -6 | 4 | 71* | 42 | 25
